Screening data (PubChem BioAssay)
aDG glyco up = activators of alpha-DG glycosylation, primary screen, uHTS, Pro5-aDG cells, AlphaScreen; hit rate 0.22% among 360,000; activation, % at 10 µM; alpha-DG glycosylation AlphaScreen (IIH6); 0% Pro5, 100% B10-LARGE cell signal;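 active = activation of at least 8% versus controls, or a plate z-score of at least 8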;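 note: Pro5 are CHO cells carrying HIG-tagged alpha-DG that lacks glycosylation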
NR2E3 ag-1 = NR2E3 agonists in two-hybrid cells, primary screen, cell-based, luminescence, CHO-S, Gal4-NCOR/VP16-NR2E3. luciferase. hit rate 0.35% among 360,000. inhibition of corepressor binding, % at 3.98 µM;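 active = inhibition above the mean of all tested compounds plus 3 SD, cut at about 70% in these data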;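 note: 0% = DMSO with NR2E3 transfected cells and 100% = cells lacking NR2E3 construct; higher means lower luciferase signal from less NR2E3 corepressor binding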
Target sequence (Q9Y5X4 whole entry, looked up, the tested form may be a part): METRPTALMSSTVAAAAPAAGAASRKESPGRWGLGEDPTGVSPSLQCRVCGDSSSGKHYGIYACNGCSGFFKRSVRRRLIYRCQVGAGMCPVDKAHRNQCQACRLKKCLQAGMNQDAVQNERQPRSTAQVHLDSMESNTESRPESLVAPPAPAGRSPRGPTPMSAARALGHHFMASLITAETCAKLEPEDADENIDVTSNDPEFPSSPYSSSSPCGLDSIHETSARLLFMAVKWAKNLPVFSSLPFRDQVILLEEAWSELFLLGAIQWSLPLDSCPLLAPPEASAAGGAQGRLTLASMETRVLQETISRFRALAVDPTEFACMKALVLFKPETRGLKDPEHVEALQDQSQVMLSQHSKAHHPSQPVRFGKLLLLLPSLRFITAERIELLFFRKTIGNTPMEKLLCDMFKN
MPTP block = mitochondrial permeability transition pore inhibitors, primary screen, biochemical, isolated mouse mitochondria, absorbance; Ca2+ swelling absorbance, 30 min; inhibition, % at 10 µM; hit rate 1.4% among 360,000;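 active = inhibition of 50% or more, scaled per plate between neutral and stimulator controls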;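 note: 0% = DMSO wells given calcium and 100% = 1 mM EGTA wells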
NR2E3 ag-2 = inhibitors of NR2E3-RetCOR corepressor binding, primary screen, NR2E3 agonist project, biochemical, TR-FRET, GST-NR2E3, biotin-RetCOR; Photoreceptor-specific nuclear receptor (Homo sapiens), Q9Y5X4; 1536-well; inhibition of corepressor binding, % at 4.78 µM; hit rate 0.12% among 320,000; AID 2300, 2010;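 active = percent inhibition above the cutoff of mean plus 3 SD of all tested compounds, set per screening campaign, cut at about 20% in these data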;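 note: 0% = DMSO wells and 100% = biotin wells as full block of FRET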
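Material: NR2E3–RetCOR corepressor complex / Incubation: Compound–protein incubation for 5 h at 4 °C / Dosing: compound at 4.8 µM, single dose / Detection: time-resolved FRET / Benchmarks: high control biotin, low control 0.6% DMSO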
697 NFkB inh = inhibitors of PMA/ionomycin-induced NF-kB reporter, 697 cells, primary screen, B-cell NF-kB inhibitor project, cell-based, luminescence, uHTS | hit rate 0.33% among 330,000 | inhibition, % at 4 µM | AID 435022, 2010 | 697 B-cell NF-kB luciferase reporter, 16 h; in the data active = inhibition above about 35%
Jurkat NFkB inh = inhibitors of induced NF-kB luciferase reporter, primary screen, TCR NF-kB activation inhibitor project, cell-based, luminescence, uHTS. Jurkat, PMA/ionomycin-induced NF-kB luciferase reporter. inhibition, % at 4 µM. hit rate 0.53% among 330,000. AID 435003, 2010; in the data active = inhibition above about 50%
697 NFkB conf = PMA/ionomycin-induced NF-kB reporter inhibitors, 697 retest, confirmation, B-cell NF-kB inhibitor project, cell-based, luminescence, single concentration. shares compounds with 697 NFkB inh. 697 B-cell NF-kB luciferase, 16 h. inhibition, % at 4 µM. hit rate 35% among 2,000; in the data active = inhibition mostly above about 28%, no sharp cut-off; inactive = mostly below about 22%
NR2E3 ag confirm = NR2E3 agonist confirmation in cells, cell-based, luminescence, CHO-S two-hybrid; shares compounds with NR2E3 ag-1; CHO-S mammalian two-hybrid NR2E3-NCOR, luciferase luminescence; inhibition, % at 3.98 µM; hit rate 51% among 2,300; AID 624378, 2012;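 active = average inhibition above a cutoff equal to the mean inhibition of all tested compounds plus one SD, cut at about 70% in these data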;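 note: 0% = DMSO in NR2E3 cells and 100% = DMSO in cells lacking NR2E3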
GAL4-VP16 luc = GAL4-VP16 reporter modulators, confirmation, counter-screen for NR2E3 agonist project, cell-based, luminescence, CHO-S, high throughput; shares compounds with NR2E3 ag-1; CHO-S GAL4-VP16 luciferase reporter; inhibition, % at 3.98 µM; hit rate 29% among 2,300; AID 624379, 2012;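 active = mean inhibition above a cutoff equal to the average over all tested compounds plus one standard deviation, cut at about 70% in these data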;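 note: luciferase from a UAS reporter driven by GAL4-VP16 transactivation; 0% = DMSO with VP16-transfected cells and 100% = DMSO with cells lacking VP16; higher means less reporter light so more repression of VP16 activity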
MPTP counter = fluorescence retest of MPTP screen hits in isolated mitochondria, single concentration; shares compounds with MPTP block; membrane potential, Rhodamine 123 fluorescence; inhibition, % at 10 µM; hit rate 78% among 5,000; in the data active = inhibition above about 22%;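 note: 0% = DMSO vehicle and 100% = positive control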
* marks the source's active call; other numbers are inactive results; i = inactive; . = not tested or not shown. In the library only some 2.4% were active in any assay of this set; here they are far more common.

SMILES	aDG glyco up	NR2E3 ag-1	MPTP block	NR2E3 ag-2	697 NFkB inh	Jurkat NFkB inh	697 NFkB conf	NR2E3 ag confirm	GAL4-VP16 luc	others
O=c1cc(CSc2n[nH]c(=O)n2C2CC2)c2ccc(O)cc2o1	0	-23	3	1	11	7	.	.	.
CC(=O)/C(=N/Nc1cccc(Cl)c1)N1CCOCC1	0	64	0	6	-3	4	.	7	-18
CCN1C(=O)[C@H]2[C@@H](c3ccc(-c4cccc(Cl)c4)cc3)N[C@@](Cc3ccccc3)(C(=O)OC)[C@H]2C1=O	0	-24	1	1	9	15	.	.	.
N=c1c2c(n(Cc3cccc(Cl)c3)c3c1CCC3)CCCC2	0	-10	3	-3	43*	41	38*	.	.
CCOC(=O)Cc1nnc2c(Nc3ccccc3F)nc3nonc3n12	0	71*	92*	1	18	8	.	74*	44	MPTP counter=125*
O=C(Nc1ccc2ccccc2c1)c1ccccc1O	0	-181	98*	2	-324	-120	-459	.	.	MPTP counter=92*
Cn1c(=O)n(C)c2cc(NS(=O)(=O)c3ccccc3)ccc21	-1	11	-1	-2	36*	-2	32*	.	.
CCOc1ccc(C2=Nn3c(nnc3-c3ccccc3OC)SC2)cc1	0	25	6	-1	.	.	.	.	.
COC(=O)NNC(=O)C1CCC(C(=O)NNC(=O)OC)CC1 (stereo not given)	0	-9	-1	2	1	6	.	.	.
COc1ccc(-n2cnnc2SCC(=O)Nc2cc(C(C)(C)C)nn2-c2ccccc2)cc1	0	66	-1	-1	-15	-9	.	20	15
COc1ccc(C(=O)NC2CC3CCCC(C2)N3CC(C)C)cc1 (stereo not given)	0	-23	2	1	-3	16	.	.	.
COc1ccc(-c2cc3c(=O)n(CC(=O)NCCCN4CCN(Cc5ccccc5)CC4)ncn3n2)cc1	5	48	91*	3	-100	-3	.	5	-20	MPTP counter=51*
Cc1ccc(S(=O)(=O)CC2CSc3nc4ccccc4n32)cc1 (stereo not given)	5	74*	25	-1	62*	35	75*	93*	70
O=C1N/C(=C\c2ccc(O)cc2)C(O)=C1C=NCc1ccccc1	0	63	2	-5	37*	20	17	73*	37
CCOc1ccc(/C=C/C(=O)N(C)CC(=O)Nc2cccc(F)c2)cc1OCC	0	-15	-1	-1	12	3	.	.	.
CCCc1[nH]c2ccc(C(=O)OC)cc2c1CCC	0	-9	1	3	0	-24	.	.	.
CCCc1c(NC(=O)Nc2ccc(F)cc2)cnn1-c1ccccc1	0	-26	52*	-1	i	-65	i	.	.	MPTP counter=67*
CCOC(=O)c1cc(C)nnc1C(=O)OCC	0	1	0	.	.	.	.	.	.
COCCNC(=O)CSCc1nc(-c2ccc(SC)cc2)oc1C	0	92*	2	3	84*	3	72*	85*	86*
CC(=NNC(=O)CSCC(=O)NN=C(C)c1ccccc1)c1ccccc1	0	-2	0	.	.	.	.	.	.
Cc1ccc(Nc2nc(NCc3ccco3)c3ccccc3n2)cc1	0	10	93*	1	-283	-51	-253	.	.	MPTP counter=89*
CCOc1ccc(-c2nc(CSCC(=O)NCc3ccco3)c(C)o2)cc1	1	100*	-2	-1	99*	40	99*	93*	95*
CCN(CC(=O)NCc1cccs1)C(=O)c1ccc(-c2cccc(C(F)(F)F)c2)o1	0	54	-1	1	7	3	.	20	-7
COc1ccc(NS(=O)(=O)c2ccc(C(=O)N3CCC(C)CC3)cc2)cc1	0	56	0	.	-6	6	.	25	25
O=C(O)CCSc1nc2ccccc2s1	0	54	-1	2	40*	16	35*	53	67
SMILES	aDG glyco up	NR2E3 ag-1	MPTP block	NR2E3 ag-2	697 NFkB inh	Jurkat NFkB inh	697 NFkB conf	NR2E3 ag confirm	GAL4-VP16 luc	others
COc1ccc(C(C)(O)c2nc(-c3ccc(OC)nc3)cs2)cc1 (stereo not given)	0	7	1	.	.	.	.	.	.
CC(C)(C)c1ccc(OCCNC(=O)Cc2ccc(F)cc2)cc1	0	-14	11	-2	6	5	.	.	.
COc1ccc(CCNC(=O)Cc2ccc(OCc3ccccc3)c(OC)c2[N+](=O)[O-])cc1OCc1ccccc1	2	101*	76*	2	-22	12	.	88*	73*	MPTP counter=55*
CCCCOc1ccc(CONS(=O)(=O)c2ccc(NC(C)=O)cc2)cc1Cl	7	50	94*	-5	8	1	.	81*	54	MPTP counter=73*
Cc1ccc(/C=C2\SC(=S)N(CCCC(=O)Nc3ccccn3)C2=O)cc1	0	67	0	2	81*	5	96*	59	93*
CS(=O)(=O)c1ccccc1C(=O)N1CCN(S(=O)(=O)c2ccc(C3CCCCC3)cc2)CC1	0	49	-1	.	2	8	.	33	37
Cn1nnnc1Sc1ncnc2scc(-c3ccc(F)cc3)c12	0	37	1	1	-124	-82	.	.	.
O=C(Nc1ccccc1C(=O)Nc1nnc(C(F)(F)F)s1)c1ccccc1	0	72*	1	2	96*	-3	94*	99*	94*
COc1cc(C[C@@H]2C(=O)OC[C@H]2Cc2ccc(OC)c(OC)c2)ccc1O	5	87*	92*	1	85*	42	70*	95*	81*	MPTP counter=80*
Cc1ccc(C(=O)NC2CCCc3c2cnn3-c2ccc(F)cc2F)cn1 (stereo not given)	1	100*	52*	2	-7	42	.	95*	79*	MPTP counter=91*
